According to the RNAGym collection of RNA variant scans (doi:10.1126/science.aae0568):
This sample holds only a part of the variants without activity.

B1: tRNA (parent)
chain: GUUCCGUUGGCGUAAUGGUAACGCGUCUCCCUCCUAAGGAGAAGACUGCGGGUUCGAGUCCCGUACGGAACG

Variants of: B1
Assay: yeast fitness relative to wild type (ratio to wild type); higher = fitter; tRNA-Arg(CCU), competitive growth, 37 C, YPD
In short: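 Variants of the tRNA-Arg(CCU) gene, chemically synthesised with a 3% per-site mutation rate at 69 sites, were placed at the native genomic locus in Saccharomyces cerevisiae. The pooled strains were competed in YPD at 37°C for 24 hours in six parallel replicates. Gene amplicons from the start population and from each end population were read by 100-nucleotide paired-end sequencing. Darwinian fitness relative to wild type came from changes in genotype frequencies; genotypes needed ≥ 100 starting reads, and estimates < 0.5 were set to 0.5.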

Row | Variant | yeast fitness
1 | U7A G23A C24U U35A C60A | 0.632
2 | U7C A20G C61U | 0.587
3 | U7A G9C A40C U47C | ≤ 0.5
4 | U7A C22U C66G G68C | ≤ 0.5
5 | U7A U47A C55G G68A | ≤ 0.5
6 | U7A C22G C30U A37G | ≤ 0.5
7 | G6U A40G C61A U64C | ≤ 0.5
8 | U7C A36G A57U | 0.566
9 | U7A U8G A36U A43U | ≤ 0.5
10 | U7A G58A | 0.635
11 | U7A C11G C29U | 0.555
12 | U7A U19A C29A G68C | ≤ 0.5
13 | U7A A20G C29A | 0.544
14 | U7A G12A C30U | ≤ 0.5
15 | U7A G17A A45C U47A G50A | ≤ 0.5
16 | U7A C34U C66G | ≤ 0.5
17 | G6U G44C | 0.755
18 | U7A C29U C62U | ≤ 0.5
19 | U7A A20U C55A C66U | 0.894
20 | G6C U32A | 0.756
21 | U7A C29A G58A C61G A70U | 0.665

Row | Variant | yeast fitness
22 | U7A C29G A70C | ≤ 0.5
23 | G6C U35A G44C | 0.569
24 | U7A A20G A40U | ≤ 0.5
25 | U7A C34G | 0.543
26 | U7A C11U A36U G58C | ≤ 0.5
27 | U7C A36U C49G | 0.744
28 | U7A A21C A36G G68C | ≤ 0.5
29 | U7A C29U C31A A65C | 0.655
30 | G6C U47A C60G | ≤ 0.5
31 | G6C U35C U59C | ≤ 0.5
32 | U7A A20C U26A | ≤ 0.5
33 | U7A A70C | 0.817
34 | U7A U8A C11G G56A A69U | 0.548
35 | U7A G23C C46G G51C U53A | ≤ 0.5
36 | U7A G9C C24A A43U G52A | ≤ 0.5
37 | U7A A20G C46G G63C G67C A69U | ≤ 0.5
38 | U7A G17A C24U C34A A40G C61U A69U | ≤ 0.5
39 | U7A C33U A42C U64C A70G | ≤ 0.5
40 | U7A C22G C30U A37G A70G | 0.563
41 | U7A G10C C30G C46U | ≤ 0.5
42 | U7A C49U | 0.738

Row | Variant | yeast fitness
43 | U7A A21G C61G C66G | ≤ 0.5
44 | U7A G23A G68U | ≤ 0.5
45 | U7A C30U C33U C46U G68U | ≤ 0.5
46 | U7A A36U C60A U64C | ≤ 0.5
47 | U7A G10C C27G U32A G56A A57U | ≤ 0.5
48 | U7C A14C G18A A43C A57U G63A | ≤ 0.5
49 | U7A A21G C30G A36G C46G A57U | 0.545
50 | U7A A36C G56A | ≤ 0.5
51 | U7A A42G G68C | ≤ 0.5
52 | U7A G39A A45G U47G | 0.623
53 | U7A A42G | 0.655
54 | U7A C29G A36C | 0.566
55 | U7A C24G C31U C55A | ≤ 0.5
56 | U7A G10C C30G A36U | ≤ 0.5
57 | U7A A14U A20C U28C C46U G58A | ≤ 0.5
58 | U7A C62A A69G A70G | ≤ 0.5
59 | U7A C31U C34G | ≤ 0.5
60 | U7A G50A C60G U64G | ≤ 0.5
61 | U7A U8A G41A A70U | ≤ 0.5
62 | U7C A14G C29U C31U C33U C55U | ≤ 0.5
63 | U7C A20U A36G C62U | ≤ 0.5

Row | Variant | yeast fitness
64 | U7A A14G G18C U54C | ≤ 0.5
65 | U7A G51A G52A | 0.536
66 | U7A C27G C34G U54A | ≤ 0.5
67 | G6C U35C | 0.866
68 | U7A A15G G23A | 0.638
69 | U7A C29G C34G A36G U54C A57G | ≤ 0.5
70 | G6U | 0.918
71 | U7A A37U G50A U53C C62A A69U | ≤ 0.5
72 | U7A C34G C62U G68C | 0.559
73 | U7A G9C G17C | 0.55
74 | G6C U19C C22A U35C A69U | ≤ 0.5
75 | U7A A20C G58A G63A | ≤ 0.5
76 | U7A U13G C55G | ≤ 0.5
77 | G6C U16G G39C | ≤ 0.5
78 | G6C U35A A43U C62U G68C | ≤ 0.5
79 | U7A C30U C46U C55G | ≤ 0.5
80 | U7A C34A G56C | 0.541
81 | U7C A14G G17A G48C A70U | ≤ 0.5
82 | U7A G10A A20C C29A C55G G63C | ≤ 0.5
83 | U7A U64C | 0.829
84 | U7A U8C G17A C27G C29U A43C G52A | ≤ 0.5
